The source of these data is paper PMC7826402 (Proceedings of the National Academy of Sciences of the …, 2021).

In test [1] the test system is CXCR4-mediated HIV-1 infection. Nature of the test: CXCR4-tropic HIV-1 NL4-3 infection of GHOST-CXCR4 cells. The class given is cell-based, HIV-1 in human osteosarcoma (GHOST) cells. The conditions noted are these: GHOST-CXCR4, HIV-1 NL4-3; three experiments.
Test [2] concerns CXCR4. The conditions noted are these: cited from earlier work.
For the next test, the system named is CCR5. The settings on record: cited from earlier work.
Test [3] deals with GPR15. Description: GPR15 surface expression on PBMCs. The class given is cell-based, human. The conditions noted are these: 10 µM, 1 h at 37°C; FACS; n = 3 donors.
In test [4] the test system is CXCR4. Description: CXCR4 surface expression on PBMCs. The settings on record: 10 µM, 1 h at 37°C; FACS; n = 3 donors. The class given is cell-based, human.
Test [5] concerns GPR15. Nature of the test: GPR15 cell surface down-modulation in GHOST-GPR15 and CEM-M7 cells. It counts as cell-based, human.
The test system of test [6] is GPR15-mediated SIVmac239 infection. Nature of the test: Inhibition of GPR15-mediated SIVmac239 infection of GHOST-GPR15 cells. It counts as cell-based, SIVmac239 in human osteosarcoma (GHOST) cells. In outline: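 GHOST-GPR15 cells were seeded, cultured overnight and treated with test peptide for 2 h at 37 °C. They were then infected with SIVmac239 carrying Firefly luciferase in place of nef. Three days post-infection, cells were lysed and luciferase activity (RLU) was measured. Runs were at least in triplicate (mean ± SEM), and IC₅₀ was derived from increasing peptide concentrations.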

Test [7] has as its system GPR15. Description: Calcium release in GPR15-expressing CHO cells. The class given is cell-based. The conditions noted are these: CHO cells with human GPR15 and Gα16; aequorin; quadruplicate.

Consider `c1cc(CN2CCCNCCNCCCNCC2)ccc1CN1CCCNCCNCCCNCC1` [AMD3100, reference compound], for which the “inhibition of CXCR4-mediated HIV-1 infection” value in test [1] was “in contrast to the small molecule inhibitor AMD3100, neither CysC95-146 nor GPR15L inhibited”. The “antagonism of chemokine signaling via CXCR4” value in the test on CXCR4 [2] was “antagonize chemokine signaling via these GPCRs”.

For “CXCL-12/SDF-1: chemokine ligand of CXCR4”, the “inhibition of CXCR4-mediated HIV-1 infection by chemokine ligand” value with CXCR4 [2] is on record as “inhibit CCR5- or CXCR4-mediated HIV-1 infection, respectively”.

Consider Maraviroc [reference compound], for which, in the test on CCR5, the “antagonism of chemokine signaling via CCR5” value was “antagonize chemokine signaling via these GPCRs”.

As for “GPR15L: agonistic chemokine ligand of GPR15 (KRRPAKAWSGRRTRLCCHRVPSPNSTNLKGHHVRLCKPCKLEPEPRLWVVPGALPQV; UniProt Q6UWK7 25-81, looked up)”, the “reduction of GPR15 cell surface expression on PBMCs” value with GPR15 [3] is reported as about 40%. In addition, the “CXCR4 surface expression on PBMCs” value with CXCR4 [4] is on record as “induced significant down-modulation of CXCR4”. Besides, in the test on GPR15 [5] (GHOST-GPR15 and CEM-M7 cells, 30 min at 37°C or 4°C, flow cytometry), the “GPR15 cell surface expression” value is “induced down-regulation of GPR15 from the surface of GHOST-GPR15 and CEM-M7 cells”. In addition, the “GPR15 receptor internalization on ice” value in the test on GPR15 [5] (cells kept on ice (4°C)) is on record as “strongly reduced”. Besides, the “inhibition of CXCR4-mediated HIV-1 infection” value in test [1] is listed as “neither CysC95-146 nor GPR15L inhibited CXCR4-mediated HIV-1 infection”. Besides, in test [6] (GHOST-GPR15 treated with CysC95-146 in presence or absence of GPR15L, SIVmac239 luciferase reporter), the “effect of GPR15L on antiviral activity of CysC95-146” value was “did not enhance the antiviral activity of CysC95-146”. In addition, the “inhibitory effect on HIV and SIV entry” value in test [6] (overall statement (Discussion)) was “little if any inhibitory effect on HIV and SIV entry”. In the test with GPR15 [7], the “calcium release (GPR15 signaling)” value is recorded as “GPR15 signaling was confirmed”.

B1: CCL5/RANTES: chemokine ligand of CCR5 (protein, UniProt P13501 24-91, looked up)
C-C motif chemokine 5: SPYSSDTTPCCFAYIARPLPRAHIKEYFYTSGKCSNPAVVFVTRKNRQVCANPEKKWVREYINSLEMS
Take B1: in the test on CCR5, the “inhibition of CCR5-mediated HIV-1 infection by chemokine ligand” value was “inhibit CCR5- or CXCR4-mediated HIV-1 infection, respectively”.

B2: cystatin C: small (13 kDa) basic protein; human Cystatin C protein (purified, from human urine) (protein, UniProt P01034 27-146, looked up)
Cystatin-C: SSPGKPPRLVGGPMDASVEEEGVRRALDFAVGEYNKASNDMYHSRALQVVRARKQIVAGVNYFLDVELGRTTCTKTQPNLDNCPFHDQPHLKRKAFCSFQIYAVPWQGTMTLSKSTCQDA
Regarding B2, the “inhibition of GPR15-mediated SIVmac239 infection (in words)” value in test [6] (GHOST-GPR15 cells, SIVmac239 F-Luc, peptide preincubation 1 – 2 h 37 °C, 3 dpi) is recorded as “little inhibitory effect”.
